Usually IC50 stands for the concentration that gives 50% inhibition. In general, Ki refers to the dissociation constant of the complex between target and ligand, obtained from inhibition or displacement. One may read the EC50 as the concentration needed to bring the measured effect to its halfway point.

Data on eight molecules can be found in publication PMC4668232 (Cancer research, 2015).

Numbered stars: 1 amine (or outer) side, 2 acyl side, 3 side chain; on linkers, the order of the positions; unused ones are H or OH. Peptide text beside a SMILES is read from it. * marks the point of attachment. AMC = Cc1cc(=O)oc2cc(N*)ccc12; Suc = O=C(CCC(=O)[*:2])[*:1]; Cbz = O=C(OCc1ccccc1)*

The target of assay [1] is UCH37 (Mus musculus, UniProt Q9WUP7). Kind of assay: DUB activity profiling in cell lysates, UCH37 labeling. Particulars: read-out: IC50, inhibition of UCH37 labeling. It counts as biochemical.
The target of assay [2] is USP24 (Mus musculus, UniProt B1AY13). Put plainly: DUB activity profiling in cell lysates, USP24 labeling. The class given is biochemical. The following applies: read-out: IC50, USP24 labeling.
For assay [3], the target named is recombinant UCHL3 (Homo sapiens, UniProt P15374). Put plainly: Recombinant DUB assay, UCHL3. It counts as biochemical.
Assay [4] concerns the target USP9x in BaF3/p210 cells (Mus musculus, UniProt P70398). Put plainly: USP9x inhibition in living cells. It counts as cell-based. Particulars: read-out: IC50, USP9x inhibition in cells; BaF3/p210 cells treated 4 h.
Assay [5] relates to Flag-Mcl-1 in COS1 cells. Put plainly: Flag-Mcl-1 ubiquitination, immunoprecipitation. It counts as cell-based, African green monkey. The following applies: COS1 cells expressing Flag-Mcl-1, 2 h.
For assay [6], the target named is T1, recombinant USP9x (Homo sapiens, UniProt Q93008). Kind of assay: Recombinant DUB assay. It counts as biochemical. The following applies: for Ki: read-out: Ki, recombinant USP9x, Ub-AMC hydrolysis. In short, it runs like this: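 Purified recombinant human USP9x was assayed by Ub-AMC hydrolysis. AMC release was monitored fluorimetrically at 37 °C in 50 mM HEPES pH 7.6, 100 mM NaCl, 0.75 mM BME and quantified against AMC standard curves. Slow-binding kinetics were analysed: kon was determined at varied Ub-AMC concentrations to assign inhibition mode, and Ki was derived.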
T1 sequence (Q93008 whole entry): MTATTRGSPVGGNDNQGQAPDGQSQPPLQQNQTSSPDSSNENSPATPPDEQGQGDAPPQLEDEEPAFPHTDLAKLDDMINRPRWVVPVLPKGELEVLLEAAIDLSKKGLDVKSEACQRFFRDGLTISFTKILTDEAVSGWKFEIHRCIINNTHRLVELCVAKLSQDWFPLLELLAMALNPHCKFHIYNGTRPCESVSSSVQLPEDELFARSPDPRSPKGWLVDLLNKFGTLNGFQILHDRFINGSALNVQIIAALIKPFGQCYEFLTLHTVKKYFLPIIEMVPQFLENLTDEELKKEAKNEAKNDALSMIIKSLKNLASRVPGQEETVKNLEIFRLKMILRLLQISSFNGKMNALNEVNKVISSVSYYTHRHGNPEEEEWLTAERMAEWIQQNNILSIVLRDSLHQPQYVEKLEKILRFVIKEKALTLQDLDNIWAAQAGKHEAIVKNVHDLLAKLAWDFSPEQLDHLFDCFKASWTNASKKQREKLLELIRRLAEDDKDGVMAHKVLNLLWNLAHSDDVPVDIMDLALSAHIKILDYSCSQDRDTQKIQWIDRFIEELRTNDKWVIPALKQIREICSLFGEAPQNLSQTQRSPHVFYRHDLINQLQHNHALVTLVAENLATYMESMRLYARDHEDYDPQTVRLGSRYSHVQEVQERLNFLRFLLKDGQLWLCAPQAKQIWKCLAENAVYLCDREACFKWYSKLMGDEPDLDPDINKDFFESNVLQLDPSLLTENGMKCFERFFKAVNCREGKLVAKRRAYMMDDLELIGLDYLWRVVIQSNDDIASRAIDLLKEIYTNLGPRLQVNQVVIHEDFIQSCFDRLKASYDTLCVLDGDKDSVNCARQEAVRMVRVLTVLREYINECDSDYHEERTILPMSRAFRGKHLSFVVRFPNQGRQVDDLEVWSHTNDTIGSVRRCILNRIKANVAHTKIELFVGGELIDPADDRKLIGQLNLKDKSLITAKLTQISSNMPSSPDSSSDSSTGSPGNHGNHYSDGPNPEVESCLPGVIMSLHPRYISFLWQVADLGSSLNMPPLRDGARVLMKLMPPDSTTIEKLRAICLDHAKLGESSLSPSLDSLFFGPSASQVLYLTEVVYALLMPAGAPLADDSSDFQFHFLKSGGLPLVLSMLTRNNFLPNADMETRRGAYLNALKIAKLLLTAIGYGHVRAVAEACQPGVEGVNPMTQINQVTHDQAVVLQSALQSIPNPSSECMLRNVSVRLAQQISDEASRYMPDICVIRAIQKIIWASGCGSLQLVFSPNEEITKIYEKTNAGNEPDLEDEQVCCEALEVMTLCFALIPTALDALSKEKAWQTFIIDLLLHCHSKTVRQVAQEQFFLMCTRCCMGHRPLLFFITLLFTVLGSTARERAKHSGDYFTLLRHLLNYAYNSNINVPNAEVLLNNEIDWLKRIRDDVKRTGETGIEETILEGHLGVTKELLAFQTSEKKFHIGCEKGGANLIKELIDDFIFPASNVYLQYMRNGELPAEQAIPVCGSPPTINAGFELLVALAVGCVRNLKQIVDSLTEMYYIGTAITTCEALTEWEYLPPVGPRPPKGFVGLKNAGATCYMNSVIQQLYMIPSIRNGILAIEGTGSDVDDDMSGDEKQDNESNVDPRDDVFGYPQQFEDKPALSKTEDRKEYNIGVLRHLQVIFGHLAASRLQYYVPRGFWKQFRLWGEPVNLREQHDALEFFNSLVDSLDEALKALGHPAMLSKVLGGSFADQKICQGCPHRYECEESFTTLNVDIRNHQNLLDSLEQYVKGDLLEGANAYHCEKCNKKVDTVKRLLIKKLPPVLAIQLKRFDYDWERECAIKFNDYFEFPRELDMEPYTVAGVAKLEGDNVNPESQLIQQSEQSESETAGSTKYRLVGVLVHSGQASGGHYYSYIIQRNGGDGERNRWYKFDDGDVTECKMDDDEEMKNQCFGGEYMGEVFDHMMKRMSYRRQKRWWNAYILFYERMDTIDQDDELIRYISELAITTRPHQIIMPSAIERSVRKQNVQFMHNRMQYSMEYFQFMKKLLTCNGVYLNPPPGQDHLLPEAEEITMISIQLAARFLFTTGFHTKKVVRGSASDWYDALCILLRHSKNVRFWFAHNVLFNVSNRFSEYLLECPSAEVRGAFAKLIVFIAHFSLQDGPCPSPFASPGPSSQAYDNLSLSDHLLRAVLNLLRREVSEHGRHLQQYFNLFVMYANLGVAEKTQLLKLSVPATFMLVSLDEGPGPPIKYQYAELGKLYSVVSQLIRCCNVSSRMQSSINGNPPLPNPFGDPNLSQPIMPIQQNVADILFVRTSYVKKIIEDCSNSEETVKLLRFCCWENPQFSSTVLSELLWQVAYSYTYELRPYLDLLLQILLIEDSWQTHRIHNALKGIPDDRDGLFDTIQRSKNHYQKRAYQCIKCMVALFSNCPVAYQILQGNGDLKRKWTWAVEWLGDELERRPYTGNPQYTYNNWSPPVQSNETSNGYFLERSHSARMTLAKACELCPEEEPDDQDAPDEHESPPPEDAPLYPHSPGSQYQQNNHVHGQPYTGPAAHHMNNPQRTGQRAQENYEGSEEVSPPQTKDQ

Assay [7] has as its system Mcl-1 in BaF3/p210 cells. Kind of assay: Mcl-1 levels, western blot. The class given is cell-based, mouse. Particulars: 4 h. In general terms: Immunoblotting shows a protein as a band on a membrane.
Assay [8] deals with catalytic domain of USP7 (Homo sapiens, UniProt Q93009). Kind of assay: Recombinant DUB assay, USP7 catalytic domain. It counts as biochemical.
Assay [9] has as its target UCH37 in the 19S regulatory particle (Homo sapiens, UniProt Q9Y5K5). Put plainly: Activity profiling of UCH37 in 19S regulatory particle with Cy5-UbVME. It counts as biochemical. The following applies: read-out: EC50, inhibition of UCH37.
In assay [10] the target is USP9x (Mus musculus, UniProt P70398). Put plainly: DUB activity profiling in cell lysates, USP9x labeling. The class given is biochemical. Particulars: read-out: IC50, inhibition of USP9x labeling.
USP9x, sequence (P70398 whole entry): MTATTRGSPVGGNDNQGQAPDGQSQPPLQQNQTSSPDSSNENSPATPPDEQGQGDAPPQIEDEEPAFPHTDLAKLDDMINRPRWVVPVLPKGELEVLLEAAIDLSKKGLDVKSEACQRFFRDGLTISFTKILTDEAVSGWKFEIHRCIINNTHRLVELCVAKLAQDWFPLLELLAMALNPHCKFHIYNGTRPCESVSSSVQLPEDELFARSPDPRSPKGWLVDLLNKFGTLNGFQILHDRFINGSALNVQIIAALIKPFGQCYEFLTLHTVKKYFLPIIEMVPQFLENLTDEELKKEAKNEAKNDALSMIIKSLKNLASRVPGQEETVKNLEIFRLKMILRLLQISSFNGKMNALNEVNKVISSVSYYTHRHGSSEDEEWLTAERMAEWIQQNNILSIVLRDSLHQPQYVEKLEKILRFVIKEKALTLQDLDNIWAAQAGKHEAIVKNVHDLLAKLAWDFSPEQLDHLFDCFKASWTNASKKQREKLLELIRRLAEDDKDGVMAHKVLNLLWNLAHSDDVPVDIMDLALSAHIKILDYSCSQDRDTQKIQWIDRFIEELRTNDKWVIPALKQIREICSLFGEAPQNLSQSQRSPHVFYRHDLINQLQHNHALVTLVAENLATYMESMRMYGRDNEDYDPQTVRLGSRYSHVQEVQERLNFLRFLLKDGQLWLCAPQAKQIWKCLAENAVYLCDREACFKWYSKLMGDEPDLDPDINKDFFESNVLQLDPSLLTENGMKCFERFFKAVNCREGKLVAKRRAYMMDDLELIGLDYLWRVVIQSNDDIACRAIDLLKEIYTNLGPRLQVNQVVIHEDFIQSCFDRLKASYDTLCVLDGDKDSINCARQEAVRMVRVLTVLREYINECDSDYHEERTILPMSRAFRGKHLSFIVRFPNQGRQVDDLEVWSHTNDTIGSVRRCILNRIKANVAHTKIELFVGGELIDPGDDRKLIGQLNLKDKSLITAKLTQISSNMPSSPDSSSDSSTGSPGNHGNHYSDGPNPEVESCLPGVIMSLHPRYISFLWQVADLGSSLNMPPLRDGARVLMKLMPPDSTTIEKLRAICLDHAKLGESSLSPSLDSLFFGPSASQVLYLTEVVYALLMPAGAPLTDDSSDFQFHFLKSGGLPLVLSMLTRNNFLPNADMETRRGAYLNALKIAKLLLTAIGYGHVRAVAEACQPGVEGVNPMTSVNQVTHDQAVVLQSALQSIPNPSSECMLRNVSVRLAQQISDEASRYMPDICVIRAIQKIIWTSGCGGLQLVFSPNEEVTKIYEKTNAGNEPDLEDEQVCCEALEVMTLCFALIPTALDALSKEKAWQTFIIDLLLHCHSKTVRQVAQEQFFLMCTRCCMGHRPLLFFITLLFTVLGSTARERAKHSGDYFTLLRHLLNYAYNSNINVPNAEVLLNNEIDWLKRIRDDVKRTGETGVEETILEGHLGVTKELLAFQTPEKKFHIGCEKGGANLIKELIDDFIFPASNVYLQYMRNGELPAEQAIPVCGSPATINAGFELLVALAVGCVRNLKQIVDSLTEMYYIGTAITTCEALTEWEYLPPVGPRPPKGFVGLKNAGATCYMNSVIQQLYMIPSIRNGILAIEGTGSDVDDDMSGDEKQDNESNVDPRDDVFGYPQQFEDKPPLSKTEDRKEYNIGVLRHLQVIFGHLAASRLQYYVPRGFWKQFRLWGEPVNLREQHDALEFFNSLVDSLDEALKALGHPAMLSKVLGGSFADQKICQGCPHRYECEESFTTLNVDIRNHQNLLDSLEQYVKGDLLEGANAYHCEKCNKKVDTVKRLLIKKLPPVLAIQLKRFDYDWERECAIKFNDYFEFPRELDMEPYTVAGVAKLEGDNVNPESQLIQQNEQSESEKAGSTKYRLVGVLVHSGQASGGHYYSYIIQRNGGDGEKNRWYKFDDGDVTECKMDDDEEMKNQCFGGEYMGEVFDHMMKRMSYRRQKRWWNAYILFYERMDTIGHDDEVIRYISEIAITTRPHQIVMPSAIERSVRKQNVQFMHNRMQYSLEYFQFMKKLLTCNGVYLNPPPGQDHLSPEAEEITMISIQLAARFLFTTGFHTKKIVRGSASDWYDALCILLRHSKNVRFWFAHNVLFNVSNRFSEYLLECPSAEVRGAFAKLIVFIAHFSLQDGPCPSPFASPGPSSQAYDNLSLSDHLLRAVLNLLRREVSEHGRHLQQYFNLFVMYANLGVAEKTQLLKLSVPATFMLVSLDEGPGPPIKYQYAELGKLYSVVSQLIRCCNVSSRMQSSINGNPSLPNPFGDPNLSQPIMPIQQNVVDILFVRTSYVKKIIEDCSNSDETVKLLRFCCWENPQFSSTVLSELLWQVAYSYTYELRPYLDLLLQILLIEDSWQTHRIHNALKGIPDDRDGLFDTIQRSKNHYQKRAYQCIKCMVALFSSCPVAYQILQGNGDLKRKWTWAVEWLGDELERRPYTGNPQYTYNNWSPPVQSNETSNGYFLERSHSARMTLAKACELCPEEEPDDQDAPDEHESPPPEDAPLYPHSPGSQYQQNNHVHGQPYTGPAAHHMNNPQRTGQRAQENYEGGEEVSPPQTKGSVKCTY
In assay [11] the test system is cancer cell lines. The following applies: read-out: EC50, inhibition of cell growth; exposure for only 3 h; cited from earlier work.
The test system of assay [12] is 26S proteasome activity in COS1 cells expressing Ub^G76V-GFP. Put plainly: Ubiquitin G76V-GFP assay. The class given is cell-based, African green monkey. Particulars: 8 h; for Effect on GFP levels: BITC, PEITC 12 μM, WP1130 5 μM.
Assay [13] has as its system Bcr-Abl in BaF3/p210 cells. Put plainly: Bcr-Abl levels and aggregation, western blot. The class given is cell-based, mouse.
In assay [14] the test system is PARP cleavage in BaF3/p210 cells. Put plainly: PARP cleavage, western blot. It counts as cell-based, mouse. The following applies: 5 μM.
Assay [15] relates to K63-linked Ub in BaF3/p210 cells. Put plainly: K63-linked HMW-Ub accumulation, whole cell lysate western blot. It counts as cell-based, mouse. The following applies: 4 h.
In assay [16] the test system is BaF3, BaF3/p210 and K562 cells. Kind of assay: Proliferation/viability assay, 48 h. The class given is cell-based. The following applies: read-out: EC50, viability.
Assay [17] deals with MCF7, NIH3T3 and COS1 cells. Kind of assay: Proliferation/viability assay, 48 h. It counts as cell-based.
The subject of assay [18] is DUBs. It counts as biochemical, mouse. Particulars: for Reversibility of inhibition of DUB labeling: lysate incubated with 250 μM ITC, then diluted 20-fold into HA-UbVS; for Labeling of several DUBs (bands between 120 and 300 kDa): cell lysates, HA-UbVS.
For assay [19], the target named is USP7 (Mus musculus, UniProt Q6A4J8). Kind of assay: DUB activity profiling in cell lysates, USP7. It counts as biochemical. Particulars: immunoblotting.
Assay [20] deals with Bcr-Abl in BaF3/p210 and K562 cells. Kind of assay: Bcr-Abl ubiquitination. It counts as cell-based. The following applies: 5 μM, 2 h. In short, it runs like this:
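BaF3/p210 cells (1 h) or K562 cells (2 h) were exposed to 5 μM test compound or 0.1% DMSO at 37 °C. Lysates were set to 1 mg/mL and pre-cleared with protein G (1 h, 4 °C). Bcr-Abl was immunoprecipitated with anti-cAbl overnight at 4 °C onto protein G beads. Alternatively, K63-linked polyubiquitinated proteins were enriched on RAP80-UIM agarose. Immunoblotting followed.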

The test system of assay [21] is K48-linked Ub in BaF3/p210 cells. Put plainly: K48-linked HMW-Ub accumulation, whole cell lysate western blot. It counts as cell-based, mouse. Particulars: 4 h; for Increase in K48-linked Ub: 15 μM; for Accumulation of K48-linked HMW-Ub: bortezomib 20 nM.
Assay [22] concerns the target T1, recombinant USP9x. Put plainly: Labeling of recombinant USP9x with Cy5-UbVME. It counts as biochemical. The following applies: read-out: IC50, inhibition of labeling of recombinant USP9x with Cy5-UbVME; purified recombinant enzyme.
Assay [23] concerns the target human 20S proteasome (Homo sapiens, UniProt P28074). Kind of assay: 20S proteasome assay. The class given is biochemical. Particulars: substrate; Hill coefficient = 2; pH 7.6, 25 °C.
Assay [24] has as its system proteasome activity of rabbit reticulocyte lysate. Put plainly: Proteasome activity of rabbit reticulocyte lysate. The class given is biochemical. Particulars: substrate; Hill coefficient = 1.3.

USP9x in BaF3/p210 cells, sequence (P70398 whole entry): as above

For the molecule `S=C=NCc1ccccc1` [BITC, benzyl ITC], the IC50 was determined as 22 ± 4 µM in [1], 56 ± 5 µM in [2], 4 ± 1 µM in assay [4] and 27 ± 6 µM in [10]. For the same molecule, the “Inhibition of recombinant UCHL3” value in assay [3] is listed as “No inhibition”. In assay [5], the “Levels of ubiquitinated Flag-Mcl-1” value is reported as “increased”. The “Mode of inhibition of recombinant USP9x” value in [6] was “slow binding competitive inhibitors”. For the same molecule, in assay [6], the Ki worked out at 25 ± 1 µM. In addition, in assay [7], the “Effect on Mcl-1 levels” value is on record as “decrease”. Further, the “Inhibition of the catalytic domain of USP7” value in assay [8] is “No inhibition”. Besides, the half-maximal effective concentration (EC50) in assay [9] is 31 ± 6 µM; in [11] it was 1.8 to 17 µM; in assay [16] it was 1 to 3 µM. The “Effect on GFP levels” value in assay [12] is given as “did not increase”. Moreover, the “Effect on levels of total Bcr-Abl” value in [13] is recorded as “decreased”. Moreover, the Bcr-Abl knockdown result in [13] (5 μM, 2 h) is reported as “essentially complete”. Also, the “Time at which PARP cleavage was observed” value in [14] is 6 h. In [15], the “Increase in K63-linked Ub” value is 9-18 fold. Further, in [17], the “Fold less sensitive than Mcl-1-dependent cells” value is 8 to 40 fold. The “Reversibility of inhibition of DUB labeling” value in [18] is reported as “slowly reversible”. In addition, the “Inhibition of USP7” value in [19] is “do not inhibit”. Moreover, the Bcr-Abl ubiquitination result in [20] is on record as “increase”. Further, the “Increase in K48-linked Ub” value in assay [21] is 2 to 4 fold.

`O=C1/C(=C/c2ccc([N+](=O)[O-])cc2)CS(=O)(=O)C/C1=C\c1ccc([N+](=O)[O-])cc1` [G5, reference compound]: the “Labeling of several DUBs (bands between 120 and 300 kDa)” value in assay [18] was “reduced”.

Regarding `CC(C)C[C@@H](C=O)NC(=O)[C@H](CC(C)C)NC(=O)[C@H](CC(C)C)NC(=O)OCc1ccccc1` [MG-132, reference compound] (Cbz-Leu-Leu-Leu-aldehyde), the “Effect on Mcl-1 levels” value in assay [7] is recorded as “increased”.

Turning to `S=C=NCCc1ccccc1` [PEITC, phenethyl ITC], the IC50 in assay [1] came out at 13 ± 1 µM; in assay [2] it was 28 ± 5 µM; in assay [4], 7 ± 2 µM; in assay [10], 15 ± 3 µM; in assay [22] it was 20 ± 2 µM. Besides, the “Inhibition of recombinant UCHL3” value in assay [3] was “No inhibition”. Also, the “Levels of ubiquitinated Flag-Mcl-1” value in assay [5] is recorded as “increased”. The “Mode of inhibition of recombinant USP9x” value in assay [6] is “slow binding competitive inhibitors”. For the same molecule, the Ki in [6] was determined as 23 ± 2 µM. Further, the “Effect on Mcl-1 levels” value in [7] is listed as “decrease”. Also, the “Inhibition of the catalytic domain of USP7” value in [8] is recorded as “No inhibition”. Also, the EC50 in assay [9] is 36 ± 5 µM; in assay [11] it was 1.8 to 17 µM; in [16], 1 to 3 µM. For the same molecule, in assay [12], the “Effect on GFP levels” value was “did not increase”. For the same molecule, in [13], the “Effect on levels of total Bcr-Abl” value is given as “decreased”. Besides, the “Bcr-Abl level, % of its initial level” value in assay [13] (5 μM, within 2 h) is reported as 20%. The “Time at which PARP cleavage was observed” value in [14] is 4 h. Also, the “Increase in K63-linked Ub” value in [15] is on record as 9-18 fold. In addition, in [17], the “Fold less sensitive than Mcl-1-dependent cells” value is reported as 8 to 40 fold. Moreover, the “Reversibility of inhibition of DUB labeling” value in assay [18] was “slowly reversible”. For the same molecule, in [19], the “Inhibition of USP7” value was “do not inhibit”. In addition, the Bcr-Abl ubiquitination entry in assay [20] is given as “increase”. Further, the “Increase in K48-linked Ub” value in [21] lay in the range of 2 to 4 fold.

Regarding `C[S+]([O-])CCCCN=C=S` (stereo not shown) [SFN, sulforaphane], the EC50 in [11] was around 50 µM. Further, the “Accumulation of K48-linked HMW-Ub” value in assay [21] is on record as “no effect”.

For `Cc1cc(=O)oc2cc(NC(=O)[C@H](Cc3ccc(O)cc3)NC(=O)[C@@H](NC(=O)[C@H](CC(C)C)NC(=O)[C@H](CC(C)C)NC(=O)CCC(=O)O)C(C)C)ccc12` [Suc-Leu-Leu-Val-Tyr-AMC] (Suc-LLVY-{AMC}), in assay [23], the “K0.5 for human 20S proteasome” value is 12 ± 2 µM. For the same molecule, the “Apparent K0.5 of proteasome activity of rabbit reticulocyte lysate” value in assay [24] turned out to be 28 ± 3 µM.

For `CCC[C@H](NC(=O)/C(C#N)=C/c1cccc(Br)n1)c1ccccc1` [WP1130, reference compound], in assay [5], the “Levels of ubiquitinated Flag-Mcl-1” value is on record as “increased”. Further, the “Effect on GFP levels” value in [12] is listed as “did not cause an increase”. Also, in assay [18], the “Labeling of several DUBs (bands between 120 and 300 kDa)” value is reported as “reduced”.

For the molecule `CC(C)C[C@H](NC(=O)[C@H](Cc1ccccc1)NC(=O)c1cnccn1)B(O)O` [bortezomib, reference compound], in assay [5], the “Levels of ubiquitinated Flag-Mcl-1” value is listed as “increased”. The “Effect on Mcl-1 levels” value in [7] was “increased”. The “Increase in GFP fluorescence” value in [12] (bortezomib 4 μM) is 1.5 fold. In addition, in assay [15] (bortezomib 20 nM), the “Effect on K63-linked Ub” value is listed as “no effect”. Further, the “Accumulation of K48-linked HMW-Ub” value in assay [21] is given as “increased”.
